# Data taken from ChEMBL document CHEMBL4622936, “Discovery of the potent non-steroidal glucocorticoid receptor modulator BAY 1003803 as clinical candidate” (Bioorg Med Chem Lett, 2020).
# Assays:
# PBMC [1] = test: Inhibition of LPS-induced TNFalpha release in human PBMC cells relative to control; type: functional
# [2] = Inhibition of collagenase (unknown origin) transfected in human HeLa cells by luciferase reporter gene assay; type: cell-based
# PBMC [3] = test: Inhibition of PHA-induced IL2 release in human PBMC cells relative to control; type: functional
# [4] = Drug metabolism in human Hepatocyte assessed as demethylation product M-4 formation; type: ADME, cell-based; settings: hepatocytes
# [5] = Efflux ratio of apparent permeability from apical to basolateral side in human Caco2 cells; type: ADME, cell-based; settings: Caco-2
# In short: (§1)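 Caco-2 monolayers. Apparent permeability (Papp) was measured from the apical to the basolateral compartment and also in the reverse direction. Efflux ratio is Papp B→A divided by Papp A→B.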
# [6] = Clearance in female Beagle dog plasma at 1 mg/kg, iv; type: ADME, organism-based, Canis lupus familiaris
# PBMC [7] = test: Inhibition of PHA-induced IFNgamma release in human PBMC cells; type: functional, cell-based
# In short: (§2)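 Primary human peripheral blood mononuclear cells were stimulated with LPS (IL-12p40, TNFα) or PHA (IFNγ, IL-2, IL-4). Cytokine release was measured with test compound, and clobetasol and dexamethasone were run in parallel as reference glucocorticoids.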
# [8] = Metabolic stability in human Hepatocyte assessed as intrinsic clearance; type: ADME, cell-based; settings: hepatocytes, read-out: CLH (converted)
# [9] = Drug metabolism in human Hepatocyte assessed as demethylation product M-1 formation; type: ADME, cell-based; settings: hepatocytes
# PBMC [10] = test: Inhibition of PHA-induced IFNgamma release in human PBMC cells relative to control; type: functional
# [11] = Drug metabolism in rat Hepatocyte assessed as demethylation product M-3 formation; type: ADME, cell-based; settings: hepatocytes
# [12] = Drug metabolism in rat Hepatocyte assessed as demethylation product M-1 formation; type: ADME, cell-based; settings: hepatocytes
# [13] = Metabolic stability in rat Hepatocyte assessed as intrinsic clearance; type: ADME, cell-based; settings: hepatocytes, read-out: CLH (converted)
# PBMC [14] = test: Inhibition of PHA-induced IL4 release in human PBMC cells; type: functional, cell-based; in short: as §2
# [15] = Apparent permeability from apical to basolateral side in human Caco2 cells; type: ADME, cell-based; settings: Caco-2; in short: as §1
# PBMC [16] = test: Inhibition of LPS-induced IL12p40 release in human PBMC cells; type: functional, cell-based; in short: as §2
# PBMC [17] = test: Inhibition of LPS-induced TNFalpha release in human PBMC cells; type: functional, cell-based; in short: as §2
# [18] = Terminal half life in female Wistar rat blood at 5 mg/kg, iv; type: ADME, organism-based; settings: whole blood, read-out: beta t1/2 (converted)
# [19] = Metabolic stability in dog Hepatocyte assessed as intrinsic clearance; type: ADME, cell-based, Canis lupus familiaris; settings: hepatocytes, read-out: CLH (converted)
# [20] = Volume of distribution at steady state in female Beagle dog blood at 1 mg/kg, iv; type: ADME, organism-based, Canis lupus familiaris; settings: whole blood, read-out: Vdss
# [21] = Volume of distribution at steady state in female Wistar rat blood at 5 mg/kg, iv; type: ADME, organism-based; settings: whole blood, read-out: Vdss
# [22] = Drug metabolism in rat Hepatocyte assessed as demethylation product M-4 formation; type: ADME, cell-based; settings: hepatocytes
# [23] = Drug metabolism in rat Hepatocyte assessed as demethylation product M-2 formation; type: ADME, cell-based; settings: hepatocytes
# [24] = Lipophilicity, logP of compound; type: physicochemical; settings: octanol/water
# PBMC [25] = test: Inhibition of PHA-induced IL4 release in human PBMC cells relative to control; type: functional
# THP-1 [26] = test: Immunomodulatory activity in human THP1 cells assessed as reduction in LPS-induced IL-8 production; type: functional, cell-based
# In short: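 Human promyeloid THP-1 cells were stimulated with lipopolysaccharide to induce IL-8 synthesis, and inhibition of IL-8 production by the test compound was measured.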
# [27] = Clearance in female Beagle dog blood at 1 mg/kg, iv; type: ADME, organism-based, Canis lupus familiaris; settings: whole blood
# HeLa = test: Inhibition of collagenase (unknown origin) transfected in human HeLa cells by luciferase reporter gene assay relative to control; type: cell-based
# [28] = Drug metabolism in dog Hepatocyte assessed as demethylation product M-4 formation; type: ADME, cell-based, Canis lupus familiaris; settings: hepatocytes
# [29] = Clearance in female Wistar rat blood at 5 mg/kg, iv; type: ADME, organism-based; settings: whole blood
# [30] = Terminal half life in female Beagle dog blood at 1 mg/kg, iv; type: ADME, organism-based, Canis lupus familiaris; settings: whole blood, read-out: beta t1/2 (converted)
# [31] = Drug metabolism in human Hepatocyte assessed as demethylation product M-5 formation; type: ADME, cell-based; settings: hepatocytes
# THP-1 [32] = test: Immunomodulatory activity in human THP1 cells assessed as reduction in LPS-induced IL-8 production relative to control; type: functional
# [33] = Drug metabolism in dog Hepatocyte assessed as demethylation product M-1 formation; type: ADME, cell-based, Canis lupus familiaris; settings: hepatocytes
# PBMC [34] = test: Inhibition of PHA-induced IL2 release in human PBMC cells; type: functional, cell-based; in short: as §2
# PBMC [35] = test: Inhibition of LPS-induced IL12p40 release in human PBMC cells relative to control; type: functional
# [36] = Clearance in female Wistar rat plasma at 5 mg/kg, iv; type: ADME, organism-based
# [37] = Mutagenicity in Salmonella typhimurium by Ames test; type: toxicity; settings: salmonella enterica subsp. enterica serovar typhimurium
# [38] = Clearance in male Wistar rat plasma at 1 mg/kg, iv; type: ADME, organism-based
# [39] = Terminal half life in male Wistar rat blood at 1 mg/kg, iv; type: ADME, organism-based; settings: whole blood, read-out: beta t1/2 (converted)
# [40] = Clearance in male Wistar rat blood at 1 mg/kg, iv; type: ADME, organism-based; settings: whole blood
# [41] = Volume of distribution at steady state in male Wistar rat blood at 1 mg/kg, iv; type: ADME, organism-based; settings: whole blood, read-out: Vdss
compound,measurement,setting,value
COC[C@@](O)([C@@H](Nc1cc(F)cc2[nH]c(=O)ccc12)c1ccc(OC)c(F)c1Cl)C(F)(F)F,Efficacy,PBMC [1],98%
same,EC50,[2],0.794 nM
same,Efficacy,PBMC [3],95%
same,Drug metabolism,[4],Metabolite_Detected
same,efflux ratio,[5],0.5
same,clearance,[6],20 mL/min/kg
same,IC50,PBMC [7],0.7 nM
same,CLint scaled,[8],15.7 mL/min/kg
same,Drug metabolism,[9],Metabolite_Detected
same,Efficacy,PBMC [10],96%
same,Drug metabolism,[11],Metabolite_Detected
same,Drug metabolism,[12],Metabolite_Detected
same,CLint scaled,[13],12 mL/min/kg
same,IC50,PBMC [14],0.42 nM
same,Papp A→B,[15],1.9 ×10⁻⁶ cm/s
same,IC50,PBMC [16],0.75 nM
same,IC50,PBMC [17],0.92 nM
same,half-life,[18],114 min
same,CLint scaled,[19],21.7 mL/min/kg
same,Vd,[20],2.1 L/kg
same,Vd,[21],7 L/kg
same,Drug metabolism,[22],Metabolite_Detected
same,Drug metabolism,[23],Metabolite_Detected
same,logP,[24],3.3
same,Efficacy,PBMC [25],99%
same,IC50,THP-1 [26],0.398 nM
same,clearance,[27],20 mL/min/kg
same,Emax,HeLa,85%
same,Drug metabolism,[28],Metabolite_Notdetected
same,clearance,[29],60 mL/min/kg
same,half-life,[30],78 min
same,Drug metabolism,[31],Metabolite_Detected
same,Emax,THP-1 [32],95%
same,Drug metabolism,[33],Metabolite_Detected
same,IC50,PBMC [34],0.88 nM
same,Efficacy,PBMC [35],96%
same,clearance,[36],50 mL/min/kg
COc1ccc([C@H](Nc2cc(F)cc3[nH]c(=O)ccc23)[C@](O)(CSC)C(F)(F)F)c(Cl)c1F,EC50,[2],0.398 nM
same,logP,[24],3.9
same,IC50,THP-1 [26],0.1 nM
same,Emax,HeLa,94%
same,Emax,THP-1 [32],100%
Nc1cccc2c(=O)[nH]ccc12,Activity,[37],Toxic
COc1ccc([C@H](Nc2cc(F)cc3[nH]c(=O)ccc23)[C@](O)(CO)C(F)(F)F)c(Cl)c1F,EC50,[2],1 nM
same,clearance,[38],113 mL/min/kg
same,half-life,[39],174 min
same,clearance,[40],100 mL/min/kg
same,logP,[24],2.4
same,Vd,[41],18 L/kg
same,IC50,THP-1 [26],0.631 nM
same,Emax,HeLa,88%
same,Emax,THP-1 [32],92%
CCSC[C@@](O)([C@@H](Nc1cccc2nc(C)ccc12)c1ccc(Cl)c(F)c1OC)C(F)(F)F,EC50,[2],1.26 nM
same,logP,[24],5.3
same,IC50,THP-1 [26],1.58 nM
same,Emax,HeLa,66%
same,Emax,THP-1 [32],82%
C[C@H]1C[C@H]2[C@@H]3CCC4=CC(=O)C=C[C@]4(C)[C@@]3(F)[C@@H](O)C[C@]2(C)[C@@]1(O)C(=O)CCl [CLOBETASOL],Efficacy,PBMC [1],102%
same,Efficacy,PBMC [3],97%
same,IC50,PBMC [7],0.16 nM
same,Efficacy,PBMC [10],101%
same,IC50,PBMC [14],0.07 nM
same,IC50,PBMC [16],0.14 nM
same,IC50,PBMC [17],0.23 nM
same,Efficacy,PBMC [25],99%
same,IC50,PBMC [34],0.14 nM
same,Efficacy,PBMC [35],98%
CCSC[C@@](O)([C@@H](Nc1cccc2nc(C)ccc12)c1ccc(F)cc1OC)C(F)(F)F,EC50,[2],10 nM
same,logP,[24],4.4
same,IC50,THP-1 [26],5.01 nM
same,Emax,HeLa,72%
same,Emax,THP-1 [32],78%
CCSC[C@@](O)([C@@H](Nc1cccc2nc(C)ccc12)c1ccc(OC)c(F)c1)C(F)(F)F,EC50,[2],6.31 nM
same,logP,[24],4.1
same,IC50,THP-1 [26],5.01 nM
same,Emax,HeLa,77%
same,Emax,THP-1 [32],82%
Nc1c(F)ccc2[nH]c(=O)ccc12,Activity,[37],Toxic
COc1ccc([C@H](Nc2cc(F)cc3[nH]c(=O)ccc23)[C@](O)(CN(C)C)C(F)(F)F)c(Cl)c1F,EC50,[2],3.98 nM
same,logP,[24],4.4
same,IC50,THP-1 [26],7.94 nM
same,Emax,HeLa,62%
same,Emax,THP-1 [32],109%
COc1ccc([C@H](Nc2cccc3nc(C)ccc23)[C@](O)(CSC)C(F)(F)F)c(Cl)c1F,EC50,[2],0.251 nM
same,logP,[24],4.5
same,IC50,THP-1 [26],0.126 nM
same,Emax,HeLa,89%
same,Emax,THP-1 [32],98%
CCOC[C@@](O)([C@@H](Nc1cc(F)cc2[nH]c(=O)ccc12)c1ccc(OC)c(F)c1Cl)C(F)(F)F,EC50,[2],1.58 nM
same,logP,[24],3.8
same,IC50,THP-1 [26],0.794 nM
same,Emax,HeLa,91%
same,Emax,THP-1 [32],99%
CCSC[C@@](O)([C@@H](Nc1cccc2nc(C)ccc12)c1ccc(OC)cc1)C(F)(F)F,EC50,[2],10 nM
same,logP,[24],4.2
same,IC50,THP-1 [26],6.31 nM
same,Emax,HeLa,70%
same,Emax,THP-1 [32],86%
